Measured values from ChEMBL document CHEMBL4138126, “Synthesis, antiproliferative, anti-tubulin activity, and docking study of new 1,2,4-triazoles as potential combretastatin analogues” (Eur J Med Chem, 2017).
pIC50: −log10 of the molar value.

Key:
ACHN = assay: Growth inhibition of human ACHN cells assessed as cell growth at 10 uM after 48 hrs by sulforhodamine B assay; assay type: functional; settings: read-out: Activity
Summary of the method: (§1)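 NCI 60-cell-line panel screen (nine cancer types). Compounds added at single concentration 10^-5 M, cultures incubated 48 h; growth inhibition percentages reported.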

MDA-MB-435 = assay: Growth inhibition of human MDA-MB-435 cells assessed as cell growth at 10 uM after 48 hrs by sulforhodamine B assay; assay type: functional; settings: MDA-MB-435, 48 h, read-out: Activity; summary of the method: as §1
HL-60(TB) = assay: Growth inhibition of human HL-60(TB) cells assessed as cell growth at 10 uM after 48 hrs by sulforhodamine B assay; assay type: functional; settings: HL-60, 48 h, read-out: Activity
Summary of the method: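 Screened by the NCI in its 60-cell-line panel covering nine cancer types, including leukemia. Compounds were added at a single concentration, and the cultures were incubated for 48 h. Results are reported as percent growth inhibition.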

HCT-116 = assay: Growth inhibition of human HCT116 cells assessed as cell growth at 10 uM after 48 hrs by sulforhodamine B assay; assay type: functional; settings: HCT-116, 48 h, read-out: Activity; summary of the method: as §1
COLO 205 = assay: Growth inhibition of human COLO205 cells assessed as cell growth at 10 uM after 48 hrs by sulforhodamine B assay; assay type: functional; settings: COLO 205, 48 h, read-out: Activity; summary of the method: as §1
DU-145 = assay: Growth inhibition of human DU145 cells assessed as cell growth at 10 uM after 48 hrs by sulforhodamine B assay; assay type: functional; settings: DU-145, 48 h, read-out: Activity; summary of the method: as §1
HOP-62 = assay: Growth inhibition of human HOP62 cells assessed as cell growth at 10 uM after 48 hrs by sulforhodamine B assay; assay type: functional; settings: HOP-62, 48 h, read-out: Activity; summary of the method: as §1
OVCAR-4 = assay: Growth inhibition of human OVCAR4 cells assessed as cell growth at 10 uM after 48 hrs by sulforhodamine B assay; assay type: functional; settings: OVCAR-4, 48 h, read-out: Activity; summary of the method: as §1
RXF 393 = assay: Growth inhibition of human RXF393 cells assessed as cell growth at 10 uM after 48 hrs by sulforhodamine B assay; assay type: functional; settings: RXF 393, 48 h, read-out: Activity; summary of the method: as §1
MDA-MB-468 = assay: Growth inhibition of human MDA-MB-468 cells assessed as cell growth at 10 uM after 48 hrs by sulforhodamine B assay; assay type: functional; settings: MDA-MB-468, 48 h, read-out: Activity; summary of the method: as §1
BT-549 = assay: Growth inhibition of human BT549 cells assessed as cell growth at 10 uM after 48 hrs by sulforhodamine B assay; assay type: functional; settings: BT-549, 48 h, read-out: Activity; summary of the method: as §1
HOP-92 = assay: Growth inhibition of human HOP92 cells assessed as cell growth at 10 uM after 48 hrs by sulforhodamine B assay; assay type: functional; settings: HOP-92, 48 h, read-out: Activity; summary of the method: as §1
NCI-H522 = assay: Growth inhibition of human NCI-H522 cells assessed as cell growth at 10 uM after 48 hrs by sulforhodamine B assay; assay type: functional; settings: NCI-H522, 48 h, read-out: Activity; summary of the method: as §1
LOX IMVI = assay: Growth inhibition of human LOXIMVI cells assessed as cell growth at 10 uM after 48 hrs by sulforhodamine B assay; assay type: functional; settings: read-out: Activity; summary of the method: as §1
NCI-H226 = assay: Growth inhibition of human NCI-H226 cells assessed as cell growth at 10 uM after 48 hrs by sulforhodamine B assay; assay type: functional; settings: NCI-H226, 48 h, read-out: Activity; summary of the method: as §1
HT-29 = assay: Growth inhibition of human HT-29 cells assessed as cell growth at 10 uM after 48 hrs by sulforhodamine B assay; assay type: functional; settings: HT-29, 48 h, read-out: Activity; summary of the method: as §1
SW-620 = assay: Growth inhibition of human SW620 cells assessed as cell growth at 10 uM after 48 hrs by sulforhodamine B assay; assay type: functional; settings: SW-620, 48 h, read-out: Activity
Summary of the method: (§2)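 NCI 60-cell-line panel from nine tumour types (leukaemia, lung, colon, CNS, melanoma, ovarian, renal, prostate, breast). Each compound was added at one single concentration, and cultures were incubated for 48 h. Results are reported as percent growth inhibition.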

M14 = assay: Growth inhibition of human M14 cells assessed as cell growth at 10 uM after 48 hrs by sulforhodamine B assay; assay type: functional; settings: M14, 48 h, read-out: Activity; summary of the method: as §1
SR = assay: Growth inhibition of human SR cells assessed as cell growth at 10 uM after 48 hrs by sulforhodamine B assay; assay type: functional; settings: read-out: Activity; summary of the method: as §2
Hs-578T = assay: Growth inhibition of human Hs 578T cells assessed as cell growth at 10 uM after 48 hrs by sulforhodamine B assay; assay type: functional; settings: read-out: Activity; summary of the method: as §1
MDA-MB-231 = assay: Growth inhibition of human MDA-MB-231 cells assessed as cell growth at 10 uM after 48 hrs by sulforhodamine B assay; assay type: functional; settings: MDA-MB-231, 48 h, read-out: Activity; summary of the method: as §1
RPMI-8226 = assay: Growth inhibition of human RPMI8226 cells assessed as cell growth at 10 uM after 48 hrs by sulforhodamine B assay; assay type: functional; settings: RPMI-8226, 48 h, read-out: Activity; summary of the method: as §1
HL-60 = assay: Cytotoxicity in human HL60 cells assessed as reduction in cell viability incubated for 48 hrs by MTT assay; assay type: functional, cell-based; settings: HL-60, 48 h
Summary of the method: (§3)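 HepG2 and HL60 (ATCC) grown in DMEM with 10% FBS, 2 mM L-glutamine, penicillin/streptomycin, amphotericin B at 37 °C, 5% CO2. Samples dissolved in DMSO, diluted thousandfold in assay. Cells seeded in serum-free medium, treated with serial concentrations 48 h; MTT 4 h, formazan dissolved in acidified isopropanol, A570. Triplicates averaged; viability relative to untreated/vehicle control.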

NCI-H23 = assay: Growth inhibition of human NCI-H23 cells assessed as cell growth at 10 uM after 48 hrs by sulforhodamine B assay; assay type: functional; settings: NCI-H23, 48 h, read-out: Activity; summary of the method: as §1
CCRF-CEM = assay: Growth inhibition of human CCRF-CEM cells assessed as cell growth at 10 uM after 48 hrs by sulforhodamine B assay; assay type: functional; settings: read-out: Activity; summary of the method: as §1
SF-268 = assay: Growth inhibition of human SF268 cells assessed as cell growth at 10 uM after 48 hrs by sulforhodamine B assay; assay type: functional; settings: SF-268, 48 h, read-out: Activity; summary of the method: as §1
MCF7 = assay: Growth inhibition of human MCF7 cells assessed as cell growth at 10 uM after 48 hrs by sulforhodamine B assay; assay type: functional; settings: MCF7, 48 h, read-out: Activity; summary of the method: as §1
IGROV-1 = assay: Growth inhibition of human IGROV1 cells assessed as cell growth at 10 uM after 48 hrs by sulforhodamine B assay; assay type: functional; settings: IGROV-1, 48 h, read-out: Activity; summary of the method: as §1
HepG2 = assay: Cytotoxicity in human HepG2 cells assessed as reduction in cell viability incubated for 48 hrs by MTT assay; assay type: functional, cell-based; settings: HepG2, 48 h; summary of the method: as §3
OVCAR-8 = assay: Growth inhibition of human OVCAR8 cells assessed as cell growth at 10 uM after 48 hrs by sulforhodamine B assay; assay type: functional; settings: OVCAR-8, 48 h, read-out: Activity; summary of the method: as §1
MOLT-4 = assay: Growth inhibition of human MOLT4 cells assessed as cell growth at 10 uM after 48 hrs by sulforhodamine B assay; assay type: functional; settings: MOLT-4, 48 h, read-out: Activity; summary of the method: as §1

SMILES | growth at 10 µM (ACHN) [%] | growth at 10 µM (MDA-MB-435) [%] | growth at 10 µM (HL-60(TB)) [%] | growth at 10 µM (HCT-116) [%] | growth at 10 µM (COLO 205) [%] | growth at 10 µM (DU-145) [%] | growth at 10 µM (HOP-62) [%] | growth at 10 µM (OVCAR-4) [%] | growth at 10 µM (RXF 393) [%] | growth at 10 µM (MDA-MB-468) [%] | growth at 10 µM (BT-549) [%] | growth at 10 µM (HOP-92) [%] | growth at 10 µM (NCI-H522) [%] | growth at 10 µM (LOX IMVI) [%] | growth at 10 µM (NCI-H226) [%] | growth at 10 µM (HT-29) [%] | growth at 10 µM (SW-620) [%] | growth at 10 µM (M14) [%] | growth at 10 µM (SR) [%] | growth at 10 µM (Hs-578T) [%] | also measured
CCOc1ccc(-n2nc(C(=O)Nc3cc(OC)c(OC)c(OC)c3)nc2-c2cc(OC)c(OC)c(OC)c2)cc1 | 85.7 | 79.6 | 98.2 | 75.8 | 80.3 | 99.1 | 95.7 | 68.1 | 83.8 | 82 | 91.5 | 69.9 | 65.9 | 89 | 78.1 | 84.6 | 95.5 | 91.5 | 40.7 | 65.6 | growth at 10 µM (MDA-MB-231): 50.5%; growth at 10 µM (RPMI-8226): 55.7%; pIC50 (HL-60): < 4.00; growth at 10 µM (NCI-H23): 85%; growth at 10 µM (CCRF-CEM): 66.5%; growth at 10 µM (SF-268): 92.1%; growth at 10 µM (MCF7): 83.2%; growth at 10 µM (IGROV-1): 90.8%; pIC50 (HepG2): 4.42; growth at 10 µM (OVCAR-8): 74%; growth at 10 µM (MOLT-4): 67.5%
CCOc1ccc(-n2nc(C(=O)Nc3ccccc3)nc2-c2cc(OC)c(OC)c(OC)c2)cc1 | 62.8 | 0.19 | 32.9 | 21.2 | 22.1 | 89.6 | 55.7 | 59.5 | 69.2 | 42.5 | 60.9 | 46 | 22.8 | 55.8 | 80 | 13 | 36.1 | 38 | 17 | 39.6 | growth at 10 µM (MDA-MB-231): 43.9%; growth at 10 µM (RPMI-8226): 47.4%; pIC50 (HL-60): 5.89; growth at 10 µM (NCI-H23): 66.6%; growth at 10 µM (CCRF-CEM): 50.8%; growth at 10 µM (SF-268): 76.5%; growth at 10 µM (MCF7): 37%; growth at 10 µM (IGROV-1): 55.1%; pIC50 (HepG2): 4.38; growth at 10 µM (OVCAR-8): 61.6%; growth at 10 µM (MOLT-4): 42.9%
